Data as given in ChEMBL document CHEMBL4665803, “Discovery of Covalent Inhibitors Targeting the Transcriptional Enhanced Associate Domain Central Pocket” (J Med Chem, 2020).
Activity calls are given as the source filed them. The rule behind the calls is not given here.

What was measured:
[1] = target: T1, Transcriptional enhancer factor TEF-3 (Homo sapiens, UniProt Q15561); test: Inhibition of FITC-labeled palmitate tracer binding to N-terminal His6-tagged human TEAD4 (217 to 434 residues) expressed in Escherichia coli BL21-CodonPlus (DE3)-RIPL cells preincubated for 10 mins followed by FITC-labeled palmitate tracer addition and measured after 1 hr by fluorescence assay
Method in brief: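 FP competition in 25 mM HEPES, 150 mM NaCl, pH 6.5: serially diluted compound preincubated 10 min at room temperature with nonacylated hTEAD4, then FITC-palmitate tracer added (final 50 nM protein, 10 nM tracer); shaken 1 h at room temperature, FP at Ex/Em 485/535 nm. Tracer Kd from saturation binding.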

[2] = target: T1, Transcriptional enhancer factor TEF-3; test: Inhibition of CPM binding to N-terminal His6-tagged human TEAD4 (217 to 434 residues) expressed in Escherichia coli BL21-CodonPlus (DE3)-RIPL cells preincubated for 10 mins followed by CPM addition and measured after 1 hr by fluorescence assay; conditions: for inhibition: time 70.0 min
[3] = target: T1, Transcriptional enhancer factor TEF-3; test: Inhibition of CPM binding to N-terminal His6-tagged human TEAD4 (217 to 434 residues) expressed in Escherichia coli BL21-CodonPlus (DE3)-RIPL cells at 12.5 uM preincubated for 10 mins followed by CPM addition and measured after 1 hr by fluorescence assay relative to control; conditions: time 70.0 min
[4] = target: T1, Transcriptional enhancer factor TEF-3; test: Binding affinity to nonacylated N-terminal His6-tagged human TEAD4 (217 to 434 residues) expressed in Escherichia coli BL21-CodonPlus (DE3)-RIPL cells assessed as melting temperature at 80 uM after 10 mins by SYPRO orange dye-based differential scanning fluorimetry method (reference value: 41 degreeC)
[5] = target: T1, Transcriptional enhancer factor TEF-3; test: Binding affinity to nonacylated N-terminal His6-tagged human TEAD4 (217 to 434 residues) expressed in Escherichia coli BL21-CodonPlus (DE3)-RIPL cells assessed as inhibition of protein-FAM-YAP (50 to 100 residues) interaction preincubated for 10 mins followed by FAM YAP addition and measured after 1 hr by fluorescence assay
Method in brief: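 FP competition in PBS pH 7.5: serially diluted compound preincubated 10 min at room temperature with TEAD4 protein, then FAM-YAP50–100 added; shaken 1 h at room temperature, FP read at Ex/Em 485/535 nm. Final FAM/protein: nonacylated hTEAD4 2 nM/5 nM; acylated hTEAD4 3 nM/15 nM. Compound stocks 10 mM in DMSO. IC50 from curve fitting.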

[6] = target: T1, Transcriptional enhancer factor TEF-3; test: Inhibition of TEAD4 in HEK293 cells assessed as reduction in ANKRD1 mRNA expression at 1 uM measured after 6 hrs by SYBR green dye based RT-PCR analysis relative to control; format: cell-based
Method in brief: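 HEK293 cells treated with DMSO or compound for 6 h; ANKRD1 mRNA measured by RT-qPCR relative to the DMSO control.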

[7] = target: T1, Transcriptional enhancer factor TEF-3; test: Selectivity ratio of apparent IC50 for inhibition of CPM binding to N-terminal His6-tagged human TEAD4 (217 to 434 residues) expressed in Escherichia coli BL21-CodonPlus (DE3)-RIPL cells to IC50 for inhibition of FITC-labeled palmitate tracer binding to N-terminal His6-tagged human TEAD4 (217 to 434 residues) expressed in Escherichia coli BL21-CodonPlus (DE3)-RIPL cells
[8] = target: Transcriptional enhancer factor TEF-3 (Mus musculus) (UniProt Q62296); test: Binding affinity to nonacylated mouse TEAD4 at 0.5 mM by 1H-15N HSQC spectra analysis
Method in brief: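 1H–15N HSQC of 13C/15N-labeled mTEAD4, deacylated with hydroxylamine; spectra with DMSO or compound (0.5 mM) recorded at 37 °C on a 600 MHz cryoprobe instrument in 20 mM HEPES pH 7.3, 150 mM NaCl, 1 mM DTT; spectra overlaid.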

[9] = target: T1, Transcriptional enhancer factor TEF-3; test: Binding affinity to nonacylated N-terminal His6-tagged human TEAD4 (217 to 434 residues) expressed in Escherichia coli BL21-CodonPlus (DE3)-RIPL cells at 8 equiv after 1 hr by ESI-MS spectrophotometric analysis
Method in brief: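 Whole-protein ESI–MS: 1 μM hTEAD4 incubated 1 h at room temperature with 8 equiv compound in 25 mM HEPES, 150 mM NaCl, pH 6.5; centrifuged, injected via online desalting column to UPLC-MS; masses deconvoluted to detect adducts.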

T1 sequence (Q15561 whole entry, the tested form may be a part): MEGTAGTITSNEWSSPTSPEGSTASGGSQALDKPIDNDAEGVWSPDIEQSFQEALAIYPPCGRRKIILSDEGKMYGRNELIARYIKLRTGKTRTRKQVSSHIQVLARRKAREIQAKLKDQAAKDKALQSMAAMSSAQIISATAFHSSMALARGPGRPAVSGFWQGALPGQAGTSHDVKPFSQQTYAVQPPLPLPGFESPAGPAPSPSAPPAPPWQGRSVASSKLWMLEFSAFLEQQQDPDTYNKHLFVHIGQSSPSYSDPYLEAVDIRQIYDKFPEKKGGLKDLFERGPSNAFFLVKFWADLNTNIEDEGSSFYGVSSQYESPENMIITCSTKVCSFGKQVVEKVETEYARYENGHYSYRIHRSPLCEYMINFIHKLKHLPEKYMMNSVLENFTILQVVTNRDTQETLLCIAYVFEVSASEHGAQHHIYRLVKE
Chain of Transcriptional enhancer factor TEF-3 (Mus musculus) (Q62296 whole entry): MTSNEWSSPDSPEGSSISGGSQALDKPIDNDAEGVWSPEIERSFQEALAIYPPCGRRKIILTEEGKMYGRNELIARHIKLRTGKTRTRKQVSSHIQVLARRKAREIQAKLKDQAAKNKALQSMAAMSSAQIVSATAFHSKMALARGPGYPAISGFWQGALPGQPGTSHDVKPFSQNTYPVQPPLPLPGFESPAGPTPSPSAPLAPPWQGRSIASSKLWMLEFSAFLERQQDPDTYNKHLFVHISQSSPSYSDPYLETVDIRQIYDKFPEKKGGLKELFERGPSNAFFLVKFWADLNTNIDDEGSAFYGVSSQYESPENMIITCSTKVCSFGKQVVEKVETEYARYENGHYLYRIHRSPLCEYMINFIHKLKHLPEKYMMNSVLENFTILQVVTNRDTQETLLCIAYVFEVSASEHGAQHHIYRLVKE

| SMILES | IC50 [1] [µM] | IC50 ([2]; read-out: IC50(app)) [µM] | inhibition [3] [%] | also measured |
| --- | --- | --- | --- | --- |
| O=c1cc(CO)oc(C(c2ccccc2)N2Cc3ccccc3C2)c1O (configuration not stated) | 0.9 | 13.2 | > 50 |  |
| O=C(CCl)c1ccccc1Nc1cccc(C(F)(F)F)c1 | 14.1 | 0.8 |  | inhibition [2]: Dose-dependent effect |
| O=c1cc(CO)oc(C(Nc2ccccn2)c2ccccn2)c1O (configuration not stated) | 16 | > 100 | > 50 |  |
| O=c1cc(CO)oc(C(NCc2ccccc2)c2ccccc2)c1O (configuration not stated) | 0.4 | 4 | > 50 |  |
| O=c1cc(CO)oc(C(Nc2nccs2)c2ccccc2)c1O (configuration not stated) | 5.6 | 53.4 | > 50 | Tm [4]: 41 °C |
| O=C(O)c1ccccc1Nc1cccc(C(F)(F)F)c1 |  |  |  | inhibition [2]: Dose-dependent effect |
| O=c1cc(CO)oc(C(Nc2ncccn2)c2ccccc2)c1O (configuration not stated) | 13.4 | > 100 | > 50 |  |
| O=c1cc(CO)oc(C(Nc2ccccn2)c2ccc(Br)cc2)c1O (configuration not stated) | 0.4 | 3.7 | > 50 | Tm [4]: 39 °C |
| CC(C)NC(c1ccccc1)c1oc(CO)cc(=O)c1O (configuration not stated) | 1.5 | 16.8 | > 50 |  |
| O=c1cc(CO)oc(C(Nc2ccccc2)c2ccc3ccccc3c2)c1O (configuration not stated) | 0.2 | 1.1 | > 50 |  |
| O=c1cc(CO)oc(C(Nc2nccs2)c2ccc(F)cc2)c1O (configuration not stated) |  |  | > 50 | IC50 ([2]; read-out: IC50): 43.1 µM |
| CSCC[C@H](NCc1oc(CO)cc(=O)c1O)C(=O)O |  |  | < 50 | IC50 ([2]; read-out: IC50): > 100 µM |
| O=c1cc(CO)oc(C(Nc2ccccc2)c2ccccc2F)c1O (configuration not stated) | 0.1 | 0.7 | > 50 |  |
| O=c1cc(CO)oc(C(Nc2cccc(F)c2)c2ccccc2)c1O (configuration not stated) | 0.2 | 1.5 | > 50 |  |
| O=c1cc(CO)oc(C(Nc2ccccc2)c2ccc(F)cc2)c1O (configuration not stated) | 0.3 | 1.9 | > 50 |  |
| O=c1cc(CO)oc(C(Nc2nc3ccccc3[nH]2)c2ccccc2)c1O (configuration not stated) | 6.4 | > 100 | > 50 |  |
| O=C(O)c1cccnc1Nc1cccc(C(F)(F)F)c1 [NIFLUMIC ACID] | 5.9 | 41.9 |  | inhibition [2]: Dose-dependent effect |
| Cc1ccc(C(Nc2ccccc2)c2oc(CO)cc(=O)c2O)cc1 (configuration not stated) | 0.2 | 1.3 | > 50 |  |
| O=c1cc(CO)oc(C(Nc2ccccn2)c2ccccc2)c1O (configuration not stated) | 0.3 | 3.1 | > 50 |  |

| SMILES | IC50 [1] [µM] | IC50 ([2]; read-out: IC50(app)) [µM] | inhibition [3] [%] | also measured |
| --- | --- | --- | --- | --- |
| COc1c(C(Nc2ccccc2)c2ccccc2)oc(CO)cc1=O (configuration not stated) | 41.6 | > 100 | < 50 | IC50 [5]: 9.5 µM; Tm [4]: 41 °C; inhibition [6]: inactive; Ratio IC50 [7]: > 200; Activity [8]: inactive; Activity [9]: inactive |
| O=c1cc(CO)oc(CNc2ccccc2)c1O | 36.4 | > 100 | > 50 |  |
| COc1c(C(Nc2ccccn2)c2ccccc2F)oc(CO)cc1=O (configuration not stated) | 49.9 | > 100 | < 50 | Ratio IC50 [7]: > 200 |
| O=c1cc(CO)oc(CN2CCN(c3ccccn3)CC2)c1O |  |  | < 50 | IC50 ([2]; read-out: IC50): > 100 µM |
| CC(C)c1ccc(C(Nc2ccccc2)c2oc(CO)cc(=O)c2O)cc1 (configuration not stated) | 0.2 | 1 | > 50 |  |
| CCOC(=O)C1CCCN(Cc2oc(CO)cc(=O)c2O)C1 (configuration not stated) |  |  | < 50 | IC50 ([2]; read-out: IC50): > 100 µM |
| CCCCCCCCCCCCCCCC(=O)O |  |  |  | inhibition [2]: Dose-dependent effect |
| NC(=O)c1ccc(C(Nc2ccccc2)c2oc(CO)cc(=O)c2O)cc1 (configuration not stated) | 0.3 | 1.5 | > 50 |  |
| O=c1cc(CO)oc(C(Nc2ccccc2)c2ccccn2)c1O (configuration not stated) | 0.5 | 18.9 | > 50 |  |
| Cc1ccnc(NC(c2ccccc2)c2oc(CO)cc(=O)c2O)c1 (configuration not stated) | 0.3 | 2.4 | > 50 |  |
| O=c1cc(CO)oc(C(Nc2cccc(F)c2)c2ccccn2)c1O (configuration not stated) |  |  | > 50 | IC50 ([2]; read-out: IC50): 8.7 µM |
| O=c1cc(CO)oc(C(Nc2ccccn2)c2ccccc2F)c1O (configuration not stated) | 0.3 | 3.2 | > 50 | IC50 ([2]; read-out: IC50): 3.2 µM |
| O=c1cc(CO)oc(C(Nc2ccccc2)C2CCCCC2)c1O (configuration not stated) | 22.6 | > 100 | > 50 |  |
| NC(=O)c1ccc(NC(c2ccccn2)c2oc(CO)cc(=O)c2O)cc1 (configuration not stated) | 1.1 | 9.2 | > 50 |  |
| CC(C)C(Nc1ccccc1)c1oc(CO)cc(=O)c1O (configuration not stated) | 38.1 | > 100 | > 50 |  |
| NC(=O)c1ccc(NC(c2ccccc2)c2oc(CO)cc(=O)c2O)cc1 (configuration not stated) | 0.3 | 1.7 | > 50 |  |
| O=c1cc(CO)oc(C(Nc2ccccn2)c2cccnc2)c1O (configuration not stated) | 14.7 | > 100 | > 50 |  |
| O=c1cc(CO)oc(C(Nc2ccccc2)c2ccc(Br)cc2)c1O (configuration not stated) | 0.2 | 1.2 | > 50 |  |
